Screens deposited in PubChem BioAssay by several laboratories.
GRK2 inh = compounds blocking aptamer binding on GRK2 – biochemical, human GRK2, bead flow cytometry, HTS, primary screen. Beta-adrenergic receptor kinase 1 (Homo sapiens), P25098. FAM-aptamer displacement from GRK2. inhibition of aptamer binding, % at 10 µM. hit rate 0.59% among 330,000. AID 488847, 2010;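 active means inhibition of aptamer binding above 40%, roughly 3 SD of noise, on plates passing a quality check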;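 further: median bead fluorescence of bound FAM aptamer so fluorescent compounds give negative values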
Scp-1 inhibitor = Scp-1 phosphatase inhibitors, primary screen, biochemical, colorimetric, uHTS. Recombinant Scp1, phosphopeptide, malachite green phosphate absorbance. hit rate 0.88% among 340,000. AID 493091, 2011. inhibition, % at 20 µM;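 active means inhibition above about 50% at 20 µM, limit read from the data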;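 further: plate controls were DMSO wells with enzyme for no effect and wells lacking enzyme for full effect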
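Test system – truncated SCP-1 phosphatase (76-261aa) · Reagent – Phosphorylated 17-residue peptide substrate · Incubation – 45 min room-temperature reaction, 5 min colour, 30 min stabiliser · Detection – colorimetric phosphate reagent with accelerator and stabiliser, absorbance at 630 nm · Measure – % inhibition at 20 µM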
LMPTP inh = LMPTP phosphatase inhibitors, primary screen, biochemical, fluorescence intensity, uHTS. recombinant LMPTP-A, OMFP fluorogenic substrate. inhibition, % at 20 µM. hit rate 0.22% among 360,000;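 active means compounds that cut the enzyme signal by at least half of the control window in the single-dose screen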;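 further: plate controls were DMSO wells with enzyme plus substrate for no effect and substrate without enzyme for full effect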
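Assay system: LMPTP-A, protein tyrosine phosphatase of low molecular weight / Medium: pH 6.0 Bis-Tris buffer with DTT and Triton X-100 / Schedule: 50 min enzyme reaction at room temperature, protected from light / Measured by: endpoint fluorescence intensity from OMFP dephosphorylation / Read-out basis: % inhibition relative to no-enzyme and uninhibited control wells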
DNMT1 block = human DNMT1 methyltransferase inhibitors, primary screen, biochemical, molecular beacon, fluorescence, HinP1I cleavage, uHTS; AID 588458, 2011; inhibition (reported as % activation of signal), % at 10 µM; hit rate 0.83% among 360,000; DNA (cytosine-5)-methyltransferase 1 (Homo sapiens), P26358; in the data active means inhibition above about 50%
Target sequence (P26358 504-1616 limits assumed): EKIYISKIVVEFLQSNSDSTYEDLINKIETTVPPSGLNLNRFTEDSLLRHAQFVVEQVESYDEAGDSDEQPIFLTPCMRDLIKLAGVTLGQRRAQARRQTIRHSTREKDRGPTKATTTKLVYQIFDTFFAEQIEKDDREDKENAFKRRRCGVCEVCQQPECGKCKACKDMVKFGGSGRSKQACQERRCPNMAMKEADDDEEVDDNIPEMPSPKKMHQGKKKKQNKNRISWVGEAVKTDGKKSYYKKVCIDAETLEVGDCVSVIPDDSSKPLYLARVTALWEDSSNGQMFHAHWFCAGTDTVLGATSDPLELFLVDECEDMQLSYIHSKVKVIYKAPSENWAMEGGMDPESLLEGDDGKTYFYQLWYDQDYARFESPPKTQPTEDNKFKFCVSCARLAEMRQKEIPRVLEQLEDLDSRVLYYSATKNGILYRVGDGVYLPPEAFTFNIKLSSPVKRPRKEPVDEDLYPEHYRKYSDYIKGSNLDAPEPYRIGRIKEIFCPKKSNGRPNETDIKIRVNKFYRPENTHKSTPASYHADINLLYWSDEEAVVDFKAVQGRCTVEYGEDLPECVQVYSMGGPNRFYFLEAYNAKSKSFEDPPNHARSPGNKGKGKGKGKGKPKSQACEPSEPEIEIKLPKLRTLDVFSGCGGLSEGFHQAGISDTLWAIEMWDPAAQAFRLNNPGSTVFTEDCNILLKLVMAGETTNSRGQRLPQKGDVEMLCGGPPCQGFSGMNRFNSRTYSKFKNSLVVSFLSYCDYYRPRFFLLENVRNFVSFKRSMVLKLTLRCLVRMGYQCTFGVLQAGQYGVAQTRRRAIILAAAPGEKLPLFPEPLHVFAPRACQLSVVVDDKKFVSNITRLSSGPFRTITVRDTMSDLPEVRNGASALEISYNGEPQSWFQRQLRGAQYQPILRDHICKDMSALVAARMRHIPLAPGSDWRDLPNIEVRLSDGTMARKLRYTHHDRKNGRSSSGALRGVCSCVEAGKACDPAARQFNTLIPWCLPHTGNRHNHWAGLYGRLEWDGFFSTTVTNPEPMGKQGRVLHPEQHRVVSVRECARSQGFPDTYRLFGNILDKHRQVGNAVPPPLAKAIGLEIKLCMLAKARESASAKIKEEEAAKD
SUMO1 PPI mod = modulators of SUMO1 protein-protein interactions, primary screen, biochemical, uHTS; Small ubiquitin-related modifier 1 (Homo sapiens), P63165; SUMO1 binding to a labelled peptide, TR-FRET, 1 h; inhibition, % at 20 µM; hit rate 0.33% among 360,000; in the data active means inhibition above about 37%
STEP block = STEP phosphatase inhibitors, primary screen, biochemical, fluorescence intensity, uHTS; Tyrosine-protein phosphatase non-receptor type 5 (Homo sapiens), P54829; recombinant STEP, OMFP fluorogenic substrate; inhibition, % at 20 µM; hit rate 0.25% among 360,000;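 active means inhibition at 20 µM, scaled per plate between control wells, above about 37%, limit read from the data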;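 further: 0% = DMSO with enzyme and substrate and 100% = substrate only without enzyme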
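material = STEP tyrosine phosphatase | reagent = fluorogenic phosphatase substrate OMFP at 25 µM final | doses = single compound dose of 20 µM, 1% DMSO final | schedule = 20 min reaction, room temperature, in the dark | measured by = fluorescence, 480/540 nm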
DNMT1 interf DR = spectral interference with molecular beacon fluorescence, dose response, artefact control for DNMT1 inhibitor project, biochemical, fluorescent molecular beacon; shares compounds with DNMT1 block; spectral interference counter-screen; IC50, µM; 200 tested, under 10 active; AID 602382, 2012; call rule not given here
DNMT1 confirm = DNMT1 methyltransferase inhibitor retest, confirmation, biochemical, molecular beacon, fluorescence, single concentration. AID 602385, 2012. DNMT1 molecular beacon HinP1I cleavage. shares compounds with DNMT1 block. hit rate 8% among 2,300. inhibition, % at 10 µM;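 active means average inhibition of at least 30% in the single-concentration confirmation test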
Beacon interf = shows spectral interference in the DNMT1 beacon assay | shares compounds with DNMT1 block | DNMT1 molecular beacon spectral interference counterscreen, fluorescence 485/520 | activation (fluorescence interference), % at 10 µM | hit rate 1% among 2,300 | AID 602387;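 active means activation of at least 30% at 10 µM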;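 further: DNMT1 catalytic domain with a HinP1I cleavage step and a FAM/dabcyl DNA beacon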
* = called active by the depositor; . = not tested or not shown; ! = not confirmed by another sample. Shown are actives, neighbours in structure and some others; about 2.1% of the full set was active somewhere.

SMILES	GRK2 inh	Scp-1 inhibitor	LMPTP inh	DNMT1 block	SUMO1 PPI mod	STEP block	DNMT1 confirm	Beacon interf	others
COc1ccc(-c2cc3nc4ccccc4n3c(N)c2C#N)cc1	0	17	58*	52*	87*	62*	8	7
Cc1ccccc1NC(=O)CN1CCN(Cc2ccccc2)CC1	2	-4	-1	79*	6	-4	1	5
Cc1cc(=O)oc2cc(NC(=O)COc3ccccc3[N+](=O)[O-])ccc12	0	40	5	72*	31	10	4	-2
Cc1nc(C(F)(F)F)ccc1C(=O)N1CCCCC1	0	-14	-1	-4	0	3	.	.
CC1(C(=O)NS(=O)(=O)c2ccc3c(c2)CCO3)CCN1C(=O)COc1ccc(Cl)cc1 (stereo not drawn)	.	.	-3	85*	2	-2	4	6
O=C(C[C@H]1C/C=C\C[C@H](NC(=O)OCC2c3ccccc3-c3ccccc32)C(=O)OC[C@H](Cc2ccccc2)NC1=O)N[C@H](CO)Cc1ccccc1	0	-4	0	51*	1	-4	3	-3
O=C(CNC(=O)OCc1ccccc1)OC(c1ccccc1)c1ccccc1	.	-5	3	5	7	-2	.	.
CCN(CC)CCCNc1nc2cc(OC)c(OC)cc2c2nc(-c3ccccc3)nn12	0	-1	5	64*	11	0	26	-1	DNMT1 interf DR=>99
C[c-]1[c-](C)[c-](C)[c-](C)[c-]1C.[Fe].c1cc2nccc(N3CCCC3)[c-]2c1 (stereo not drawn)	33	68*!	71*	102*!	120*	77*	4	4
COCCNC(=O)C1(C)CCCN(C(=O)c2ccccc2OC)C1 (stereo not drawn)	.	.	0	4	-8	-1	.	.
O=C1CCC/C(=N/NC(=O)C2CCN(S(=O)(=O)c3cccs3)CC2)C1	4	-7	-1	71*	0	-3	1	4
O=C(NCCO)c1ccc2nc(-c3ccco3)c(-c3ccco3)nc2c1	7	31	6	58*	44*	6	3	2
N#Cc1c(SCC(=O)Nc2nncs2)sc2c(O)cc(=O)[nH]c12	41*	81*	4	71*	32	38	3	-1
O=C(N/N=C/c1cc([N+](=O)[O-])ccc1O)c1ccc(COc2ccc3c(c2)CCC3)o1	0	81*	69*	72*	0	90*	21	0
COc1ccc(NC(=O)C2CCN(S(=O)(=O)c3ccc(Br)s3)CC2)cc1OC	9	-8	-1	-5	-1	-1	.	.
COc1ccc(C(C(=O)NC2CCCC2)N(C(=O)c2snc(-c3ccc(F)cc3)c2N)c2ccccc2)cc1 (stereo not drawn)	1	-2	-4	58*	2	-1	3	4
CC/C=C/C(=O)N1CC2(CC(c3cccc(NC(=O)CCCCC)c3)=NO2)C[C@H]1C(N)=O (stereo partly drawn)	2	4	-1	10	7	0	.	.
Cc1ccnc(N/C=C/C(=O)c2ccc(Br)cc2)c1	0	0	0	4	1	1	.	.
N#C/C(=C\c1ccc(-c2ccccc2Cl)o1)C(=O)Nc1nc2ccccc2s1	3	-3	4	88*	13	1	12	-7
NS(=O)(=O)c1ccc(N=Nc2ccc(=O)[nH]c2O)cc1	0	86*	16	100*	22	85*	30	-1	DNMT1 interf DR=>99
O=C(/C=C/[C@H]1O[C@@H](n2ccc(=O)[nH]c2=O)[C@H](O)[C@@H]1O)NCc1ccc2c(c1)OCO2	.	.	-1	2	-1	-1	.	.
Cc1cc(N/N=C/c2ccc3c(c2)OCO3)nc2ccccc12	3	-8	22	-3	-9	3	.	.
Cc1cc2cc(CNC(=S)Nc3ccc(OC(F)(F)F)cc3)ccc2n1C	0	3	2	57*	-71	-3	1	4
COc1ccc(OC)c(N2C(=O)c3cccnc3C2=O)c1	0	0	-1	0	-18	0	.	.
O=Cc1cccc(OCc2cn(CC(=O)c3ccc(O)cc3)nn2)c1	.	.	-1	58*	4	2	4	-4
SMILES	GRK2 inh	Scp-1 inhibitor	LMPTP inh	DNMT1 block	SUMO1 PPI mod	STEP block	DNMT1 confirm	Beacon interf	others
CC(=O)NC(CC(=O)OCC(=O)Nc1ccc2c(c1)OCO2)c1ccccc1 (stereo not drawn)	0	-12	-1	-2	-3	0	.	.
C/C(=N\NC(=O)c1ccc2c(c1)OCO2)c1ccc(O)cc1	0	-12	-1	81*	-6	-2	26	4
CN(C(=O)C1Cc2c(-c3ccccc3Oc3ccccc3)ccnc2O1)c1ccccc1 (stereo not drawn)	.	.	9	76*	5	-2	4	10
Cc1cccnc1C1=NOC(Cc2ccccc2)C(=O)N1C (stereo not drawn)	.	.	-1	-1	2	2	.	.
Cc1ccccc1S(=O)(=O)NC(=O)C1(C)CCN1C(=O)c1ccccc1CCc1ccccc1 (stereo not drawn)	.	.	0	-2	5	-2	.	.
Cc1nnc(NC(=O)CSc2ccc(-c3ccco3)nn2)s1	13	17	9	53*	24	12	0	2
CC(=O)Nc1c(C(=O)O)ccc(C)c1OCc1ccccc1	.	-5	-1	1	0	-1	.	.
O=C(Nc1ccc(Cl)cn1)c1cc2c(s1)-c1ccccc1OC2	0	-7	0	56*	-6	-2	0	0
COc1ccc(N/C=C\C(=O)c2ccc3ccccc3c2)cc1	3	-5	-1	34	-1	2	.	.
COc1ccc(-c2c(-c3cc(OC)cc(OC)c3)n(C)c3ccc(-c4cnc(N)nc4)cc23)cc1	0	4	-1	54*	-1	0	0	-2
CCCCn1c(=NC(C)=O)c(C#N)cc2c(=O)n3cccc(C)c3nc21	0	11	9	64*	-4	9	0	2
CC(C)N1CCc2c(sc(N)c2C#N)C1	17	-4	3	-6	-2	-3	.	.
COC(=O)[C@@]12C[C@@H](CC(=O)N3CCN(C(=O)C4CC4)CC3)C(=O)N(CCc3ccc(OC)c(OC)c3)C1=CCC(C)(C)C2	.	.	0	.	4	.	.	.
